ChEMBL document CHEMBL1134408, “Antitumor agents. 207. Design, synthesis, and biological testing of 4beta-anilino-2-fluoro-4'-demethylpodophyllotoxin analogues as cytotoxic and antiviral agents” (2001)
≈ marks a conversion by molar mass, not a printed value.

Assays:
A549 [1] = experiment: % inhibition against A549 cells (lung cancer) at 0.4 ug/mL; assay type: functional; conditions: Homo sapiens
[2] = GI values against KB cells (nasopharyngeal carcinoma); assay type: functional; conditions: Homo sapiens
CAKI-1 [3] = experiment: GI values against CAKI-1 cells(renal carcinoma); assay type: functional; conditions: Homo sapiens
Human alphaherpesvirus 1 [4] = experiment: Effective dose required to inhibit 100% against herpesvirus simplex 1; assay type: functional
Summary of the method: (§1)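 Plaque elimination in pre-formed confluent Vero monolayers, HSV-1 strain KOS or HSV-2 strain 186, ~100 PFU inoculum for 30 min. Overlay medium had 0.5% calf serum, 1% carboxymethylcellulose and drug dilutions. Crystal violet fix/stain at 2 days; macroscopic plaques scored. ED100 = dilution fully eliminating plaques without monolayer toxicity. MIC = lowest dilution reducing plaque size/number. Repeated at least twice.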

[5] = % inhibition against KB cells (nasopharyngeal carcinoma) at 4 ug/mL; assay type: functional; conditions: Homo sapiens
[6] = % inhibition against KB cells (nasopharyngeal carcinoma) at 0.4 ug/mL; assay type: functional; conditions: Homo sapiens
Human betaherpesvirus 5 = experiment: Inhibitory activity against human cytomegalovirus (HCMV); assay type: functional; conditions: for IC50: read-out: ID50 (the source's name)
Summary of the method: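 Confluent HEL fibroblasts infected with Towne strain CMV at 1–2 PFU/cell, with or without a drug dilution series. Antiviral effect read either as extracellular virus yield (day-6 supernatant titred by plaque assay on HEL, counted at 2 weeks) or as viral DNA by 32P-CMV-probe dot hybridization with scintillation counting of dots.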

[7] = % inhibition against KB cells (nasopharyngeal carcinoma) at 0.04 ug/mL; assay type: functional; conditions: Homo sapiens
Human alphaherpesvirus 2 [8] = experiment: Effective dose required to inhibit 100% against herpesvirus simplex 2; assay type: functional; summary of the method: as §1
A549 [9] = experiment: % inhibition against A549 cells (lung cancer) at 4 ug/mL; assay type: functional; conditions: Homo sapiens
Human alphaherpesvirus 1 [10] = experiment: Minimum inhibitory concentration against herpesvirus simplex 1; assay type: functional; summary of the method: as §1
Vero [11] = experiment: Minimum inhibitory concentration for cell growth inhibition (Herpesvirus activity); assay type: functional; conditions: Chlorocebus sabaeus
Summary of the method: (§2)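 Cells seeded at 50 000 cells/mL with a drug dilution series, exposed 2 days; cell number by sulforhodamine B staining. ED25 interpolated from dose–response as the concentration cutting absorbency by 25%. MIC = lowest dilution giving detectable growth inhibition. Triplicate wells; absorbency within 5%, ED25 within 30% across independent tests.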

CAKI-1 [12] = experiment: % inhibition against CAKI-1 cells(renal carcinoma) at 0.04 ug/mL.; assay type: functional; conditions: Homo sapiens
MCF7 [13] = experiment: % inhibition against MCF-7 cells (breast cancer) at 4 ug/mL; assay type: functional; conditions: Homo sapiens
MCF7 [14] = experiment: % inhibition against MCF-7 cells (breast cancer) at 0.4 ug/mL; assay type: functional; conditions: Homo sapiens
CAKI-1 [15] = experiment: % inhibition against CAKI-1 cells(renal carcinoma) at 0.4 ug/mL.; assay type: functional; conditions: Homo sapiens
A549 [16] = experiment: % inhibition against A549 cells (lung cancer) at 0.04 ug/mL; assay type: functional; conditions: Homo sapiens
Human alphaherpesvirus 2 [17] = experiment: Minimum inhibitory concentration against herpesvirus simplex 2; assay type: functional; summary of the method: as §1
CAKI-1 [18] = experiment: % inhibition against CAKI-1 cells(renal carcinoma) at 4 ug/mL.; assay type: functional; conditions: Homo sapiens
Vero [19] = experiment: Effective dose required to inhibit 25% of cell growth (Herpesvirus activity); assay type: functional, Chlorocebus sabaeus; summary of the method: as §2
A549 [20] = experiment: GI values against A549 cells (lung cancer); assay type: functional; conditions: Homo sapiens
MCF7 [21] = experiment: % inhibition against MCF-7 cells (breast cancer) at 0.04 ug/mL; assay type: functional; conditions: Homo sapiens
HEL = experiment: Inhibitory activity against HEL cells; assay type: functional; conditions: Homo sapiens, read-out: ED50 (the source's name)
Summary of the method: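 Human embryonic lung fibroblasts in MEM/10% FBS, 6% CO2, seeded at 50 000 cells/mL with a drug dilution series. Exposure 15 days; viability and cell counts by trypan blue. ED50 (50% growth reduction versus untreated cells) interpolated from dose–response data.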

[22] = Selectivity index (ED50/ID50) value of the compound; assay type: functional
Summary of the method: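 Ratio of ED50 for growing HEL cells (15-day trypan blue count) to ID50 against Towne strain CMV in HEL fibroblasts.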

| SMILES | inhibition at 0.4 µg/mL (A549 [1]) | GI50 [2] | GI50 (CAKI-1 [3]) | inhibition at 4 µg/mL [5] | inhibition at 0.4 µg/mL [6] | ID90 (Human betaherpesvirus 5) | IC50 (Human betaherpesvirus 5) | inhibition at 0.04 µg/mL [7] | inhibition at 4 µg/mL (A549 [9]) | inhibition at 0.04 µg/mL (CAKI-1 [12]) | inhibition at 4 µg/mL (MCF7 [13]) | inhibition at 0.4 µg/mL (MCF7 [14]) | inhibition at 0.4 µg/mL (CAKI-1 [15]) | inhibition at 0.04 µg/mL (A549 [16]) | inhibition at 4 µg/mL (CAKI-1 [18]) | GI50 (A549 [20]) | inhibition at 0.04 µg/mL (MCF7 [21]) | EC50 (HEL) | SI [22] | also measured |
| --- | --- | --- | --- | --- | --- | --- | --- | --- | --- | --- | --- | --- | --- | --- | --- | --- | --- | --- | --- | --- |
| COc1cc([C@@H]2c3cc4c(cc3[C@H](O)[C@H]3COC(=O)[C@]23F)OCO4)cc(OC)c1OC | 69.6% | 31.6 nM | > 10000 nM | 87.4% | 72% | >5 µM | > 5000 nM | 53.3% | 73.1% | 18.1% | 51% | 48% | 39.7% | 59.4% | 40.5% | 3980 nM | 34.2% |  |  | ED100 (Human alphaherpesvirus 1 [4]): 10 µM; ED100 (Human alphaherpesvirus 2 [8]): 1000 nM; MIC (Human alphaherpesvirus 1 [10]): 1 µM (≈ 0.432 µg/mL); MIC (Vero [11]): 0.8 µM (≈ 0.346 µg/mL); MIC (Human alphaherpesvirus 2 [17]): 0.1 µM (≈ 0.0432 µg/mL); ED25 (Vero [19]): 1 µM |
| COc1cc([C@@H]2c3cc4c(cc3[C@@H](Nc3ccc([N+](=O)[O-])cc3)[C@H]3COC(=O)[C@]23F)OCO4)cc(OC)c1O | 6.5% | > 10000 nM | > 10000 nM | 41.6% | 3.8% | 4.6 µM | 1450 nM | 0% | 51.8% | 0.8% | 42.1% | 7.3% | 2.6% | 0% | 21.9% | 3980 nM | 0.9% | 6.09 µM | 4.2 |  |
| COc1cc([C@@H]2c3cc4c(cc3[C@@H](Nc3ccc5c(c3)OCCC5=O)[C@H]3COC(=O)[C@H]23)OCO4)cc(OC)c1O |  | 631 nM | 126 nM |  |  |  |  |  |  |  |  |  |  |  |  | 100 nM |  |  |  |  |
| COc1cc([C@@H]2c3cc4c(cc3[C@@H](Nc3ccc(C#N)cc3)[C@H]3COC(=O)[C@]23F)OCO4)cc(OC)c1O | 11.9% |  |  | 30.5% | 4.2% | 4.29 µM | 760 nM | 5% | 52.5% | 7.9% | 45.8% | 8.2% | 9.5% | 11.1% | 28.4% |  | 7.7% | 8.43 µM | 11.1 |  |
| COc1cc([C@@H]2c3cc4c(cc3[C@H](O)[C@H]3COC(=O)[C@H]23)OCO4)cc(OC)c1OC [PODOFILOX] |  |  | 100 nM |  |  |  | < 100 nM |  |  |  |  |  |  |  |  | 7.94 nM |  |  |  | ED100 (Human alphaherpesvirus 1 [4]): 0.05 µM; ED100 (Human alphaherpesvirus 2 [8]): 100 nM; MIC (Human alphaherpesvirus 1 [10]): 0.01 µM (≈ 0.00414 µg/mL); MIC (Vero [11]): 0.008 µM (≈ 0.00332 µg/mL); MIC (Human alphaherpesvirus 2 [17]): 0.01 µM (≈ 0.00414 µg/mL); ED25 (Vero [19]): 0.02 µM |
| COc1cc([C@@H]2c3cc4c(cc3[C@@H](O)[C@H]3COC(=O)[C@]23F)OCO4)cc(OC)c1O | 34.3% |  |  | 64% | 25.6% | >5 µM | > 5000 nM | 0% | 78.1% | 0% | 53.8% | 21.8% | 10.6% | 0% | 39% |  | 0% | 8.2 µM | < 1.6 |  |
| COc1cc([C@@H]2c3cc4c(cc3[C@@H](Nc3ccc(N)cc3)[C@H]3COC(=O)[C@H]23)OCO4)cc(OC)c1O |  | 794 nM | 316 nM |  |  |  | 1250 nM |  |  |  |  |  |  |  |  | 316 nM |  |  |  |  |
| COc1cc([C@@H]2c3cc4c(cc3[C@H](O[Si](C)(C)C(C)(C)C)[C@H]3COC(=O)[C@H]23)OCO4)cc(OC)c1OC |  |  |  |  |  |  |  |  |  |  |  |  |  |  |  |  |  |  |  | ED100 (Human alphaherpesvirus 1 [4]): 10 µM; ED100 (Human alphaherpesvirus 2 [8]): 1000 nM; MIC (Human alphaherpesvirus 1 [10]): 1 µM (≈ 0.529 µg/mL); MIC (Vero [11]): 3 µM (≈ 1.59 µg/mL); MIC (Human alphaherpesvirus 2 [17]): 0.1 µM (≈ 0.0529 µg/mL); ED25 (Vero [19]): 6 µM |
| COc1cc([C@@H]2c3cc4c(cc3[C@@H](Nc3ccc(F)cc3)[C@H]3COC(=O)[C@]23F)OCO4)cc(OC)c1O | 26.2% | 2000 nM | > 10000 nM | 70.9% | 10.1% | 4.47 µM | 970 nM | 7.5% | 61.4% | 10.3% | 61.2% | 20% | 15.3% | 16.1% | 44.3% | 2000 nM | 13.2% | 6.1 µM | 6.2 |  |
| COc1cc([C@@H]2c3cc4c(cc3[C@@H](Nc3ccc(C#N)cc3)[C@H]3COC(=O)[C@H]23)OCO4)cc(OC)c1O |  |  |  |  |  |  | 620 nM |  |  |  |  |  |  |  |  |  |  |  |  |  |
| COc1cc([C@@H]2c3cc4c(cc3[C@H](O[Si](C)(C)C(C)(C)C)[C@H]3COC(=O)[C@]23F)OCO4)cc(OC)c1OC |  |  |  |  |  |  |  |  |  |  |  |  |  |  |  |  |  |  |  | MIC (Vero [11]): 6 µM (≈ 3.28 µg/mL); ED25 (Vero [19]): 25 µM |
| COc1cc([C@@H]2c3cc4c(cc3[C@@H](Nc3ccc(N)cc3)[C@H]3COC(=O)[C@]23F)OCO4)cc(OC)c1O | 7.7% | 3980 nM | > 10000 nM | 61.5% | 7.5% | 5.02 µM | 2540 nM | 0% | 51% | 0% | 48.1% | 5.8% | 2.5% | 0% | 38% | 3980 nM | 0% | 7.5 µM | 3 |  |
| COc1cc([C@@H]2c3cc4c(cc3[C@@H](Nc3ccc([N+](=O)[O-])cc3)[C@H]3COC(=O)[C@H]23)OCO4)cc(OC)c1O |  | 501 nM | 158 nM |  |  |  | 350 nM |  |  |  |  |  |  |  |  | 158 nM |  |  |  |  |
| COc1cc([C@@H]2c3cc4c(cc3[C@@H](Nc3ccc(F)cc3)[C@H]3COC(=O)[C@H]23)OCO4)cc(OC)c1O |  | 251 nM | 316 nM |  |  |  | 650 nM |  |  |  |  |  |  |  |  | 251 nM |  |  |  |  |
